Screening data: PubChem BioAssay, several laboratories
Jurkat viability: cytotoxicity toward Jurkat T cells, primary screen, cytotoxicity control, cell-based, Jurkat E6.1, 60K MLSMR library; inhibition, % at 4 µM; actives 1.2% (n = 56,000); AID 463, 2006; Jurkat E6.1 viability, ATP luminescence, 48 h;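 active = inhibition above the mean inhibition of all tested compounds plus 3 SD, cut at about 28% in these data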
H69AR inhibit: proliferation blockers of H69AR lung cancer cells, primary screen, cell-based, human, 86K library; H69AR lung tumor viability, ATP luminescence, 72 h; stronger effect = lower value; viability, % at 10 µM; actives 6% (n = 85,000); AID 598, 2007;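 active = viability at or below 40%; inactive = viability above 40%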;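 note: multidrug resistant small cell line overexpressing MRP-1 efflux transporter; 100% = mean luminescence of untreated control wells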
Fibroblast inh: antiproliferative effect on LL 47 fibroblasts – human, LL 47 cells, CellTiter-Glo luminescence, primary screen | actives 1.1% (n = 85,000) | LL 47 human lung fibroblast viability, ATP luminescence; stronger effect = lower value | viability, % at 10 µM;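 active = viability at or below 50% in the single dose screen; inactive = viability above 50%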;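 note: compound exposure lasted 72 h before the ATP readout; 100% = median luminescence of untreated cell-only wells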
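Test system: LL 47 human lung fibroblasts / Incubation: 72 h compound exposure at 37 °C after overnight plating / Technique: luminescent ATP detection, CellTiter-Glo / Compound dosing: 0.1% DMSO in all compound wells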
HUVEC inhibit: inhibitors of HUVEC proliferation, primary screen, cell-based, 384-well. actives 1.1% (n = 86,000). viability, % at 10 µM (by protocol). CellTiter-Glo luminescence, 72 h; stronger effect = lower value. AID 648, 2007;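 active = viability at or below 30%; inactive = viability above 30%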;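 note: 100% = median luminescence of DMSO-only cell control wells on each plate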
Starred values were filed as active, the others as inactive; . = no result shown. This is a sample that favours compounds with a hit; in the whole collection about 6.6% have one here.

SMILES	Jurkat viability	H69AR inhibit	Fibroblast inh	HUVEC inhibit
CCOC(=O)N1CCN(C(=O)c2cn(C)c(=O)c3c2c2ccccc2n3C)CC1	4	40*	96	94
COC(=O)C1=C(C)NC(=O)/C1=C\c1cc(C)n(-c2c(C)cccc2C)c1C	.	46	60	27*
Cc1cccc(N2C(=O)c3cccc4c(N(C)CCO)ccc(c34)C2=O)c1	2	80	90	92
Cc1cc(C(=O)NCC2CCCO2)n(-c2ccccc2)n1 (centres undefined)	9	94	100	97
O=C(Nc1nnc(-c2ccccc2)s1)c1cc(S(=O)(=O)N2CCOCC2)c(Cl)cc1Cl	.	10.0*	93	47
O=C(NCc1ccco1)Nc1ccc2nsnc2c1	6	31*	100	98
Cc1ccc(Nc2nc3ccccc3nc2-n2nc(C)cc2C)cc1	.	92	104	116
CN(C)CC/C=C1/c2ccccc2Sc2c(O)cc(Cl)cc21	.	6.3*	54	50
Cc1cccc(-n2nnnc2SCC(=O)c2cc(C)n(CC3CCCO3)c2C)c1 (centres undefined)	-13	83	96	94
CCc1ccc(NC(=O)CNS(=O)(=O)c2c(C)noc2C)cc1	-4	.	.	.
CCn1c(SCC(=O)Nc2cc(C)on2)nc2sc3c(c2c1=O)CCCC3	3	7.1*	15*	78
C=CCn1c(SCC(=O)Nc2cc(C)on2)nc2sc(C)c(C)c2c1=O	.	28*	91	97
O=C(Cc1cccs1)OCC(=O)c1ccco1	0	81	92	92
CSc1nsc(/C=C/Nc2cccc(Cl)c2)c1C#N	.	29*	97	93
Cc1cc(C)n(C(=O)c2ccc(C)c(S(=O)(=O)N3CCCC3)c2)n1	2	91	94	90
O=C1[C@@H]2[C@H](Cc3ccc(O)cc3)N[C@]3(C(=O)Nc4ccccc43)[C@@H]2C(=O)N1c1ccc(F)cc1	-14	112	96	99
CC1(C)Oc2ccc(C(=O)NC3CCCC3)cc2N(CC(=O)NC2CCCCC2)C1=O	6	81	98	102
COc1ccc(S(=O)(=O)Nc2c3ccccc3nc(=O)n2-c2ccccc2)cc1	.	110	106	97
CCCCOc1ccc(N2C(=O)CC(NCCc3ccc(S(N)(=O)=O)cc3)C2=O)cc1 (centres undefined)	.	89	100	87
O=C(CSc1nnc(Cn2c(=O)sc3ccccc32)n1-c1ccccc1)Nc1nccs1	4	.	.	.
O=C(CS(=O)c1ccc(C(F)(F)F)cc1[N+](=O)[O-])Oc1ccccc1 (centres undefined)	.	3.1*	44.4*	24.5*
Cc1nn(C(=O)CCCC(=O)n2nc(C)c(Cl)c2C)c(C)c1Cl	8	93	95	101
Cc1ccc(Nc2cc(C)nn2-c2nc(C)cc(C)n2)cc1	10	14*	89	81
CCCn1c(=O)c2ccccc2n2c(Sc3nnnn3-c3ccccc3)nnc12	-5	33*	97	94
CCOc1ccccc1C(=O)Nc1ccc2nc(N3CCN(c4ncccn4)CC3)cc(C)c2c1	.	0.5*	55	6.2*
SMILES	Jurkat viability	H69AR inhibit	Fibroblast inh	HUVEC inhibit
Cc1cccc(-n2nnnc2SCC(=O)c2cc(C)n(Cc3ccco3)c2C)c1	-9	7.3*	.	49
CCN1CCN(c2cc(C)c3cc(NC(=O)c4ccc5c(c4)OCO5)ccc3n2)CC1	-1	.	.	.
CCCn1c(=O)[nH]c(=O)c2c1nc(-c1ccccc1)n2CCN1CCOCC1	.	92	98	94
CCOc1cc(C(=O)NC(C)c2ccncc2)cc(OCC)c1OCC (centres undefined)	0	90	105	93
Cc1ccc(NC(=O)CSCCc2ccccn2)nc1	.	92	95	101
Cc1cc(C(=O)NCCCN2CCN(c3cc(Cl)ccc3C)CC2)n(-c2ccccc2)n1	.	31*	80	69
Cc1cc(C(=O)NCCN2CCN(c3cccc(Cl)c3)CC2)n(-c2ccccc2)n1	32	29*	58	53
CCCCNC(=O)CSc1nc2ccsc2c(=O)n1C1CCN(C(=O)OCC)CC1	.	68	99	96
Cc1ccc2c(c1)NC(=O)C(CC(=O)N(C)Cc1ccccc1)O2 (centres undefined)	-3	92	109	118
COc1cc(Cl)cc2c1Sc1ccccc1/C2=C/CCN(C)C	.	2.7*	96	4.1*
Cc1cc(NC(=O)CSc2nc(C(C)C)nc3sc4c(c23)CCCC4)no1	-2	5.6*	18*	60
O=C(CC(Sc1ccccc1)c1cccs1)c1ccco1 (centres undefined)	3	1.9*	.	88
CC(NC(=O)CSc1nc2sc3c(c2c(=O)n1-c1ccccc1)CCCC3)c1ccccc1 (centres undefined)	.	1.9*	92	67
CCSc1nnc(NC(=O)C(CC)Oc2ccccc2)s1 (centres undefined)	1	89	100	97
Cc1c(Cl)ccc2c1NC(=O)[C@]21N[C@@H](Cc2ccccc2)[C@H]2C(=O)N(c3ccc(F)cc3)C(=O)[C@H]21	.	19*	89	67
CCCSc1ncc(Cl)c(C(=O)Nc2ccc(S(=O)(=O)N3CC(C)OC(C)C3)cc2)n1 (centres undefined)	.	69	92	99
C=CCn1c(=O)c2ccccc2n2c(Sc3nnnn3-c3ccccc3)nnc12	-3	51	.	91
COc1ccc(S(=O)(=O)Nc2cc3c4c(oc3c3ccccc23)CC(C)(C)CC4=O)cc1	.	15*	100	69
c1ccc(CN2CCC(Nc3nc(-c4ccccc4)nc4ccccc34)CC2)cc1	.	2.1*	5.4*	4.0*
CCOC(=O)N1CCN(C(=O)c2cn(CC(C)C)c(=O)c3c2c2ccccc2n3C)CC1	-3	75	90	97
COc1ccc(CNC(=O)C(c2ccco2)N(C(=O)c2csnn2)c2cccc(C)c2C)cc1 (centres undefined)	.	77	96	104
NC(=O)C(c1ccc(Cl)cc1)c1ccc(Sc2ccc(Cl)cc2)nn1 (centres undefined)	.	98	90	89
COc1ccc2c(c1)Sc1ccccc1N2CCN(C)C	0	82	99	83
CC(=O)Nc1ccc(S(=O)(=O)N(Cc2ccco2)CC2CCCO2)cc1 (centres undefined)	-5	65	101	87
CCCn1c(N)c(C(=O)CN2CCN(S(=O)(=O)c3cccs3)CC2)c(=O)[nH]c1=O	3	94	100	100
O=C1CN(C(=O)c2ccco2)C(c2ccccc2)c2cc(Cl)ccc2N1 (centres undefined)	-7	47	87	82
CCN1CCN(c2cc(C)c3cc(NC(=O)c4ccc(OC)c(OC)c4)ccc3n2)CC1	.	19*	42*	65
Cn1cc(C(=O)NCCN2CCN(c3cccc(Cl)c3)CC2)c2c3ccccc3n(C)c2c1=O	9	16*	91	58
Cc1[nH]c2c(ccc3ccccc32)c1C1C(CCN)C1(C)C (centres undefined)	.	4.4*	2.7*	2.4*
CCN1CCN(c2cc(C)c3cc(NC(=O)c4cncc(Br)c4)ccc3n2)CC1	.	42	53	23*
